Assay results taken from PubChem BioAssay AID652236 (Johns Hopkins Ion Channel Center, 2013).
Fewer than 10 of roughly 2,300 compounds were called active.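 The calls were made as follows: active = duplicate-mean ratio percent above the mean of iodide-only control wells, which defines zero, plus 5 of their SD; inactive = the rest.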 These entries were drawn from the full list.

Molecular target: Chloride channel protein 1 (Rattus norvegicus) (UniProt P35524)
Assay: ClC-1 chloride channel inhibition, selectivity assay for TMEM16A inhibitor project, cell-based, voltage-dependent ClC-1 (AID 652236);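 also: higher percent means stronger block of ClC-1 iodide influx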
Conditions: CHO ClC-1-YFP, iodide influx fluorescence quench; at 10 µM; iodide control reads 0, buffer control 100
Summary of the method: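 Material – ClC-1 CHO cells with mutant YFP H148Q/I152L · Buffer or medium – HBSS-HEPES pH 7.4, sodium gluconate substituted for NaCl · Schedule – compound 20 min, RT · Detection – YFP fluorescence quench kinetics · Controls – buffer, iodide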

Chain of Chloride channel protein 1 (Rattus norvegicus) (P35524 whole entry, looked up): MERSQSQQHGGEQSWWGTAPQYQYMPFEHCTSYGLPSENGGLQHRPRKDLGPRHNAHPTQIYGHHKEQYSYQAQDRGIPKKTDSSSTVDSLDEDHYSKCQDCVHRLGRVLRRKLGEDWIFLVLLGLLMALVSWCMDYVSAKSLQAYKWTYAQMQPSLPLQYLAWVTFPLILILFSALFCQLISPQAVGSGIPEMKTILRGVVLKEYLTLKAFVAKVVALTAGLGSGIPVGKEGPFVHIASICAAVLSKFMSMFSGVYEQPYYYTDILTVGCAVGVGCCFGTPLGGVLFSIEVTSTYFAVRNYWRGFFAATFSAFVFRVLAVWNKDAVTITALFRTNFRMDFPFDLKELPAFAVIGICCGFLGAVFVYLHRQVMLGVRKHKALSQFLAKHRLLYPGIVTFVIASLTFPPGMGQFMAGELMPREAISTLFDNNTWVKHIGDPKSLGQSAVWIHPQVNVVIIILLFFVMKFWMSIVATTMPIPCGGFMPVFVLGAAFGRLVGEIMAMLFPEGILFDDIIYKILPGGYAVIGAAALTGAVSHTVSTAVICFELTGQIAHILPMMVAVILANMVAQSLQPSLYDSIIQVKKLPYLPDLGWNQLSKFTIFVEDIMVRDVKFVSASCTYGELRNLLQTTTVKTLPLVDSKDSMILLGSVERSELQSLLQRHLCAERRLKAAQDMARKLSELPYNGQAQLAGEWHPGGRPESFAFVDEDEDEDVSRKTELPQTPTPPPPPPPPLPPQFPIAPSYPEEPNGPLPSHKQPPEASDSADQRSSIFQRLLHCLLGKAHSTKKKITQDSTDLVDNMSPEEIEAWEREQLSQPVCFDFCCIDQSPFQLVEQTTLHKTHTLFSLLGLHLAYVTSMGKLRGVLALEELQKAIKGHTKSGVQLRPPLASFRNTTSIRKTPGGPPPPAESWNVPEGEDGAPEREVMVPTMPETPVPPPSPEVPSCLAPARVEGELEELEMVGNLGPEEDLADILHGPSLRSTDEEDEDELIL

Ratio percent, inactive:
S=C(NCC1CCCO1)N1CCN(c2ccc(Cl)c(Cl)c2)CC1 (stereo unspecified) -16.5%, COc1ccc(Cl)cc1NC(=O)CCS(=O)(=O)c1cc2c(cc1C)NC(=O)CO2 -11%, CCc1cc2c(N3CCN(c4nnc(CC)s4)CC3)ncnc2s1 -5%, Cc1cccc(-n2c(SCC(N)=O)nc3c(c2=O)C2(CCCCC2)Cc2ccccc2-3)c1 -9.5%, Cc1ccc(-c2csc(-c3c[nH]c4ccccc34)n2)cc1 -9.5%, CCCCCc1ccc(-c2ccc(C(=O)O)cc2)nc1 -6%, Cn1c(=O)n(C)c2cc(S(=O)(=O)N3CCCc4ccccc43)ccc21 -7.5%, O=C(Nc1ccccc1)c1ccccc1NC(=O)C(F)(F)F -15%, Cc1ccc(NC(=O)C(C)c2cccc(C(=O)c3ccccc3)c2)cc1 (stereo unspecified) -13.5%, CSc1cccc(NC(=S)N(C(C)C)C(C)c2ccccn2)c1 (stereo unspecified) -3%, CC(C)(C)C(=O)/C(C#N)=C/c1ccc(O)cc1 -8%, C=C(C)Cn1c(C)cc(C)c(S(=O)(=O)c2ccccc2C)c1=O -6%, CCCOc1ccc(Cc2c(Cl)nc(SC)nc2NC)cc1 -27.5%, CC(NC(=O)c1ccco1)C(=O)Nc1nc(-c2ccccn2)cs1 (stereo unspecified) -2.5%, Cc1ccc2c(c1)N(CC(=O)N1CCCc3ccccc31)C(=O)C(C)O2 (stereo unspecified) -3%, Cn1c(CCN2CCCCCC2)nc2cc(NC(=O)Nc3ccccc3)ccc21 -1.5%, Cc1cc(C)cc(NS(=O)(=O)c2ccc(Oc3ncc(C(F)(F)F)cc3Cl)cc2)c1 -9.5%, CN(c1cccc(NC(=O)c2ccc(CN3CCc4ccccc4C3)cc2)c1)S(C)(=O)=O -8%, COc1ccc(S(=O)(=O)NCCCCOc2ccc(Cl)cc2)cc1 -32.5%, COc1ccc(NC(=O)C2=CC(c3ccc(OC)c(OC)c3)=NS(=O)(=O)N2C)cc1 -3.5%, Cc1ccccc1-n1nnnc1SCCCC(=O)c1ccc(F)cc1 -11%, COc1ccc(-c2nc(CCNC(=O)c3ccc(Br)o3)cs2)cc1 -12%, O=C(CN1CCN(C(=S)NC2CCCC2)CC1)Nc1ccc(Oc2ccccc2)cc1 -15.5%, CCOC(=O)C1CCN(c2ncnc3c2oc2ccc(Br)cc23)CC1 -36.5%, Cc1cc(C=O)c(C)n1-c1ccc(NC2CCCCC2)c([N+](=O)[O-])c1 -10.5%, O=C(O)c1ccc(NC(=O)C2CCCCC2)cc1 -7%, Cc1nc(CNS(=O)(=O)c2ccc(Oc3ccccc3)cc2)cs1 -6.5%, S=C(NCc1cccs1)Nc1ccc(Cl)cc1 -12.5%, N#CC1=C(SCc2ccccc2)NC(=O)C(C#N)C12CCCC2 (stereo unspecified) -12.5%, C=CCSc1nsc(NC(=O)Nc2cccc(C(C)=O)c2)n1 -15.5%, O=C(Nc1nc(-c2ccc3c(c2)OCO3)cs1)c1ccncc1 -13.5%, CCC(=O)Nc1ccc2nc(C)n(Cc3ccccc3Cl)c(=O)c2c1 -2%, O=C(N/N=C/c1cc(Cl)cc([N+](=O)[O-])c1O)C(O)(c1ccccc1)c1ccccc1 -7%, O=S1(=O)CCN(Cc2ccccc2Cl)CC1 -3.5%, O=C(NC(=S)Nc1ccccc1C(=O)O)c1ccc(-c2ccc(Br)cc2)o1 -15%, O=C(COC(=O)CCc1c[nH]c(=O)[nH]1)Nc1ccccc1Cl -14%, c1ccc(-c2nnc(SCc3nc4ccccc4[nH]3)o2)cc1 -14%, O=C1c2ccccc2C(Nc2ccc3c(c2)OCCO3)N1Cc1ccco1 (stereo unspecified) -13%, Cc1ccc(NC(=O)CN(C)CC(=O)Nc2cccc(F)c2)cc1[N+](=O)[O-] -20.5%, COC(=O)c1ccc(COC(=O)c2c(C)nn(Cc3ccccc3Cl)c2Cl)o1 -2%, CCn1nccc1C(=O)Nc1ccc(S(=O)(=O)NC23CC4CC(CC(C4)C2)C3)cc1 -8.5%, COc1ccc2[nH]cc(/C=C(/C#N)S(=O)(=O)c3ccccc3)c2c1 -11.5%, CC1=NN(c2cccc(Cl)c2)C(=O)C12CC(C)=C(C)CS2 (stereo unspecified) -13.5%, O=C(CSCc1ccc(Cl)cc1)N1CCN(Cc2ccc3c(c2)OCO3)CC1 2.5%, COc1ccc(CCC(=O)c2ccc(OC)cc2)cc1 -4%, Fc1ccc2[nH]c3c(N4CCSCC4)ncnc3c2c1 -36.5%, O=C(CNCCC1=CCCCC1)Nc1ccccc1N1CCCCCC1 -9%, CN(C)c1cc[n+](Cc2ccccc2)cc1 -5%, Cc1ccc(-n2[nH]c(C)c(/C=N/N3C(=O)c4cccc5cccc(c45)C3=O)c2=O)cc1 -16%, Cc1nc(SCC(=O)N2CCc3ccccc3C2)c2c(C)c(C)sc2n1 -16%, O=C(NCCc1ccc2c(c1)OCCO2)c1cc2ccccc2o1 -21%, Cc1ccc(F)cc1NC(=O)Cc1nn(C)c(=O)c2ccccc12 -14%, Cc1ccc(N)cc1-n1c(C)ccc1C -8%, CCOC(=O)C(Sc1ncc(C#N)c(N)n1)C(C)C (stereo unspecified) -18%, Fc1ccc(CSc2nnc(-c3cc4c(s3)-c3ccccc3CC4)o2)cc1 -3%, N#Cc1nc(COc2ccc(-c3ccccc3)cc2)oc1NCc1cccnc1 -19%, Cc1nc2c(C(=O)NCc3ccc4c(c3)OCO4)c[nH]n2c(=O)c1Cc1ccccc1F -1.5%, COc1cc(CC(=O)Nc2nc(-c3ccc(F)c(F)c3)cs2)cc(OC)c1OC -7%, CN(Cc1cccnc1)C(=O)c1cc(COc2ccc3ncccc3c2)on1 -24%, Cc1ccc(-c2noc(CSc3nnnn3-c3ccccc3)n2)cc1 -1.5%, S=C(NCc1ccc(Cl)cc1)NC12CC3CC(CC(C3)C1)C2 -20.5%
